Measurements from different studies.
Compare with care: the assays were run in different laboratories.
Mode: inhibitor
EGFR: Epidermal growth factor receptor (EGFR, Homo sapiens, UniProt P00533)
EGFR T790M: Epidermal growth factor receptor (EGFR, Homo sapiens, UniProt P00533, T790M)
EGFR L858R/T790M: Epidermal growth factor receptor (EGFR, Homo sapiens, UniProt P00533, L858R/T790M)

SMILES	target	assay	setting	inhibition [%]
CSc1nc(C)c(-c2ccnc(Nc3ccc(N4CCOCC4)cc3)c2)[nH]1	EGFR	cell-free assay	10 µM	56.6
COc1cc(-c2cc(-c3ccc(N4CCNCC4)cc3)cnc2N)cc(OC)c1OC	EGFR T790M	enzyme activity	0.1 µM	2
C=CC(=O)Nc1cc(Nc2nc(N3CCc4sccc4C3)c3sccc3n2)c(OC)cc1N1CCN(C)CC1	EGFR L858R/T790M	enzyme activity, ELISA	0.1 µM	25.6
COc1cc2c(Nc3cccc(OCCn4ccnc4[N+](=O)[O-])c3)ncnc2cc1OCCCN1CCOCC1	EGFR	enzyme activity, FRET	1 µM	24
C=CC(=O)Nc1cc(Nc2nc(N3CCc4sccc4C3)c3cccnc3n2)c(OC)cc1N1CCSCC1	EGFR L858R/T790M	enzyme activity, ELISA	0.1 µM	23.9
COc1cc2ncnc(Nc3ccc(Oc4ccccc4)cc3C)c2cc1OC	EGFR T790M	enzyme activity	1 µM	50
CN1CC(Oc2cnc(C#N)cc2-c2ccn3nc(NC(=O)C4CC4)cc3c2)C1	EGFR	enzyme activity	1 µM	-1
CC/C(=N\NC(=O)NCc1cccc(O)c1)c1ccc(O)c(C)c1O	Epidermal growth factor receptor (EGFR, Homo sapiens, UniProt P00533, L858R)	enzyme activity	0.1 µM	0.5
C=CC(=O)Nc1cc(Nc2nc(N3CCc4sccc4C3)c3cccnc3n2)c(OC)cc1N1CCN(CC)CC1	EGFR L858R/T790M	enzyme activity, ELISA	0.1 µM	23.4
C=CC(=O)Nc1cc(Nc2nccc(Nc3cc(Cl)c(F)cc3C(C)(C)O)n2)c(OC)cc1N1CC[C@@H](N(C)C)C1	EGFR	enzyme activity	1 µM	76
CNCc1ccc(-c2cc(-c3nc(-c4ccc(S(=O)(=O)C(C)C)cc4)cnc3N)on2)cc1	EGFR	enzyme activity	0.4 µM	0
C=CC(=O)Nc1cc(Nc2nc(N3CCc4sccc4C3)c3cccnc3n2)c(OC)cc1N1CCC(N(C)C)CC1	EGFR L858R/T790M	enzyme activity, ELISA	0.1 µM	36
CCCS(=O)(=O)Nc1ccc(F)c(C(=O)c2c[nH]c3ncc(-c4ccc(Cl)cc4)cc23)c1F	EGFR	enzyme activity	1 µM	< 10
CN(C)C1CCN(CC#Cc2nn(C3CCCC3)c3nc(NCc4ccccc4)ncc23)C1 (stereo not drawn)	EGFR	enzyme activity, FRET	10 µM	17
COc1cc(N(C)CCN(C)C)c(NC(=O)C=C(C)C)cc1Nc1nc(N2CCc3sccc3C2)c2sccc2n1	EGFR L858R/T790M	enzyme activity, ELISA	0.1 µM	19.5
O=C(CSc1nc2nccnc2c(=O)n1CCc1ccccc1)Nc1nccs1	EGFR	enzyme activity	10 µM	-2
CCOc1cc(-c2nncn2C)ccc1Nc1ncc2cc(C)nc(NCC(C)(C)C)c2n1	EGFR	enzyme activity, FRET	1 µM	< 15
C=C(Cl)C(=O)Nc1cc(Nc2nc(N3CCSCC3)c3sccc3n2)c(OC)cc1N(C)CCN(C)C	EGFR L858R/T790M	enzyme activity, ELISA	0.1 µM	50.2
COc1cc2ncnc(Nc3ccc(Oc4ccccc4)c(C)c3C)c2cc1OC	EGFR T790M	enzyme activity	1 µM	22
CS(=O)(=O)Nc1cccc(-c2csc(NC(=O)CSc3nc4nccnc4c(=O)n3CCc3ccccc3)n2)c1	EGFR	enzyme activity	10 µM	-1
C=C(Cl)C(=O)Nc1cc(Nc2nc(N3CCCC3)c3sccc3n2)c(OC)cc1N(C)CCN(C)C	EGFR L858R/T790M	enzyme activity, ELISA	0.1 µM	12.7
